Active and inactive are the calls of the source. The calls are words filed in the database; no cut-off is given here.
How the values were obtained:
Vasopressin V2 receptor [1] = target: T1, Vasopressin V2 receptor (Homo sapiens, UniProt P30518); assay: Displacement of [3H]vasopressin from human V2 receptor expressed in CHO cells; assay type: cell-based
Rattus norvegicus = assay: Antidiuretic effect in iv dosed water-loaded Wistar rat assessed as suppression of urinary excretion within 4 hrs; assay type: functional, organism-based; settings: Urine
Vasopressin V2 receptor [2] = target: T1, Vasopressin V2 receptor; assay: Agonist activity at human V2 receptor expressed in CHO cells assessed as increase in cAMP level; assay type: functional, cell-based
Outline: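 CHO cells stably expressing human V2 were grown in α-MEM with 10% FBS and 0.1% amethopterin at 37 °C, then serum-starved for 24 h. Compound was added in α-MEM with 1 mmol/L IBMX and 0.1% BSA for 10 min at 37 °C. Cells were lysed in PBS with 0.2% Triton X-100 and cAMP was read by HTRF. EC50 was derived by logistic regression; Emax was expressed as % of the AVP maximum. Assays were run in triplicate.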

Vasopressin V2 receptor [3] = target: T1, Vasopressin V2 receptor; assay: Intrinsic activity at human V2 receptor expressed in CHO cells assessed as increase in cAMP level relative to arginine vasopressin; assay type: functional, cell-based
Outline: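 CHO cells stably expressing human V2 receptors, grown in α-MEM with 10% FBS, serum-starved 24 h. Compound added in α-MEM with 1 mmol/L IBMX and 0.1% BSA, 10 min at 37 °C. Cells lysed in PBS with 0.2% Triton X-100; cAMP read by HTRF. Maximum response expressed as % of AVP maximum (100%); triplicate.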

Vasopressin V1a receptor = Vasopressin V1a receptor (Homo sapiens, UniProt P37288); assay: Displacement of [3H]vasopressin from human V1a receptor expressed in CHO cells; assay type: cell-based
Outline: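 Membrane receptors from CHO cells expressing human V1a were used in a radioligand competition binding format. Ki values come from triplicate assays.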

Homo sapiens = organism: Homo sapiens; assay: Selectivity for human V1a receptor to human V2 receptor
Cytochrome P450 2C9 = Cytochrome P450 2C9 (Homo sapiens, UniProt P11712); assay: Inhibition of recombinant CYP2C9 by fluorescent P450 inhibition assay
Cytochrome P450 3A4 = Cytochrome P450 3A4 (Homo sapiens, UniProt P08684); assay: Inhibition of CYP3A4 in human liver microsome assessed as 1'-hydroxymidazolam formation by competitive inhibition assay
Cytochrome P450 2C19 = Cytochrome P450 2C19 (Homo sapiens, UniProt P33261); assay: Inhibition of recombinant CYP2C19 by fluorescent P450 inhibition assay
Cytochrome P450 2D6 = Cytochrome P450 2D6 (Homo sapiens, UniProt P10635); assay: Inhibition of recombinant CYP2D6 by fluorescent P450 inhibition assay
Chain of Cytochrome P450 2D6 (P10635 whole entry): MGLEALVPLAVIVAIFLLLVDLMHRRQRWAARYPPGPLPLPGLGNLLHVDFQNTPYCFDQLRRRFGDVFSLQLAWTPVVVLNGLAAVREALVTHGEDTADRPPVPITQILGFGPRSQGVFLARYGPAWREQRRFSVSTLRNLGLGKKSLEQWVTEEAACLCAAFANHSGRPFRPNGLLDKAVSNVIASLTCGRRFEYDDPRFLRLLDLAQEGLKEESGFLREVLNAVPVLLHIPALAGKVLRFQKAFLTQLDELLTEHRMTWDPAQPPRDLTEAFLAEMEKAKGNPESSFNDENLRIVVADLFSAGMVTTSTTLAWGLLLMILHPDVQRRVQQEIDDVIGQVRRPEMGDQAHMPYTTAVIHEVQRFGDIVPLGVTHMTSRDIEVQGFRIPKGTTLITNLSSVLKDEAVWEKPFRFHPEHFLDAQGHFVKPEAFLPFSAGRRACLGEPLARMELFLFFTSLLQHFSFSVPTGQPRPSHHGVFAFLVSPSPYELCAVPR

Chain of Vasopressin V1a receptor (P37288 whole entry): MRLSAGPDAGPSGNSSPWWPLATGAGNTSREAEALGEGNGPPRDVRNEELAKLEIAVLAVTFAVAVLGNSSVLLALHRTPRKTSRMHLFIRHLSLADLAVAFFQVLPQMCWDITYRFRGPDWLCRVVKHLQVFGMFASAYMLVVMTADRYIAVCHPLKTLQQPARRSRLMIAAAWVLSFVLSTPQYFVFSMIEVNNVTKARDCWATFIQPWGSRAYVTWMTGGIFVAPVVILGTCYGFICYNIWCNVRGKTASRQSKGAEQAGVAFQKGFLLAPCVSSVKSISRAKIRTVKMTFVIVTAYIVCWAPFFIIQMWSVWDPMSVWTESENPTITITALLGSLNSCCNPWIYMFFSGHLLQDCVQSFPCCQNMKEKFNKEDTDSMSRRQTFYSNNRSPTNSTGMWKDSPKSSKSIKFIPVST
T1 sequence (P30518 whole entry): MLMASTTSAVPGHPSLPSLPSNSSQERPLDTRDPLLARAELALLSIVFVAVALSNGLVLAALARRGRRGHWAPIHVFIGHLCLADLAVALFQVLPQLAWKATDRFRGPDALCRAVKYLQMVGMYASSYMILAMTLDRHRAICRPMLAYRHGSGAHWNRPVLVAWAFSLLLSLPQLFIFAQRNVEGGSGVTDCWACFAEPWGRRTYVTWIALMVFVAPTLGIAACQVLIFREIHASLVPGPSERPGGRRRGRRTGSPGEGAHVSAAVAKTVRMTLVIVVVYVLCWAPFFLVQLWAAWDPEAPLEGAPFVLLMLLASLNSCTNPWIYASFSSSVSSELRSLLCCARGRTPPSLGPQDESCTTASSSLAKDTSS
Chain of Cytochrome P450 3A4 (P08684 whole entry): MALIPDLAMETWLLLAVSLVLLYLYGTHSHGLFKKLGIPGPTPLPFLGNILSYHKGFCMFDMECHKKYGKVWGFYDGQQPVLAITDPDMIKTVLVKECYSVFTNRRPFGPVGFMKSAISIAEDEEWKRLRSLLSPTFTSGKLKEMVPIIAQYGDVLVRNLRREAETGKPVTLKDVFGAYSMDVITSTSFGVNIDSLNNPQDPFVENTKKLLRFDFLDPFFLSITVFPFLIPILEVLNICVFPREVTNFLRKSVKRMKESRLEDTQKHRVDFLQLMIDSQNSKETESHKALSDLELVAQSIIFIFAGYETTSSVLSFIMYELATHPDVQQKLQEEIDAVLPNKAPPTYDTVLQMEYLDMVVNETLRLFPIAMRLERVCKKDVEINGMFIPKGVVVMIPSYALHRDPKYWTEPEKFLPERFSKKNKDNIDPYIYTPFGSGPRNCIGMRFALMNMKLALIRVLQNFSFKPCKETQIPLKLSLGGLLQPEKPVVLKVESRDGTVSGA
Chain of Cytochrome P450 2C9 (P11712 whole entry): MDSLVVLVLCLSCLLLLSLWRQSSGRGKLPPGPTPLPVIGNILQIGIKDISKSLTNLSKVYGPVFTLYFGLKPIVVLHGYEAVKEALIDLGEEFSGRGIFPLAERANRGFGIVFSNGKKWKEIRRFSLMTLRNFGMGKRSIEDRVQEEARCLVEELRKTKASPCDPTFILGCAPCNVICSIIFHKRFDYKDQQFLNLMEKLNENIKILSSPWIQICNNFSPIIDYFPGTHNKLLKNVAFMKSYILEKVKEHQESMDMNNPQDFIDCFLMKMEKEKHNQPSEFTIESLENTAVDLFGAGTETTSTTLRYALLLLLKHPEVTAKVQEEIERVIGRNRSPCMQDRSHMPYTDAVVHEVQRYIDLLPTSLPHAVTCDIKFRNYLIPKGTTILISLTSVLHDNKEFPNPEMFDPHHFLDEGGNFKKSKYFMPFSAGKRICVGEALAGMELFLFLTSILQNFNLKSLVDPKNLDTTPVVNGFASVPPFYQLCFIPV
Chain of Cytochrome P450 2C19 (P33261 whole entry): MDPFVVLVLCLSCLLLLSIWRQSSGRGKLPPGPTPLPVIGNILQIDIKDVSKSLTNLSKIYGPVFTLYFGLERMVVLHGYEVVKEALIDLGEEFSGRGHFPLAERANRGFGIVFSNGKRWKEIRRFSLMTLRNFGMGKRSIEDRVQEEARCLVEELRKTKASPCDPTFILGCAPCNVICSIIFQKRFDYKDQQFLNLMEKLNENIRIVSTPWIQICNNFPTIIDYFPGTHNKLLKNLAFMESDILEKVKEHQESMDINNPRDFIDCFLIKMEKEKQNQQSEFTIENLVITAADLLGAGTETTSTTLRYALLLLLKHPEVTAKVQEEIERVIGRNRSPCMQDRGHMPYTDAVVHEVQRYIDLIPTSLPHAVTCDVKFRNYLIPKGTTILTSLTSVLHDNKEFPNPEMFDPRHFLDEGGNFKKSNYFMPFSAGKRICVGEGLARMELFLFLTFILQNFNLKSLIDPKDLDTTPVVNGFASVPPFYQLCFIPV

SMILES | Ki (Vasopressin V2 receptor [1]) | Ki (Vasopressin V1a receptor) | Ratio Ki (Homo sapiens) | also measured
Cc1ccn(-c2ccc(C(=O)N3CCC(F)(F)/C(=C\C(=O)NCc4cccc(C#N)n4)c4ccccc43)c(Cl)c2)n1 | 7.4 nM | 22 nM | 3 | –
Cc1ccn(-c2ccc(C(=O)N3CCC(F)(F)/C(=C\C(N)=O)c4ccccc43)c(Cl)c2)n1 | 33 nM | 190 nM | 5.8 | –
Cc1cccc(CNC(=O)/C=C2/c3ccccc3N(C(=O)c3ccc(-n4ccc(C)n4)cc3Cl)CCC2(F)F)n1 | – | 30 nM | 5.4 | –
CCCNC(=O)/C=C1/c2ccccc2N(C(=O)c2ccc(-n3ccc(C)n3)cc2Cl)CCC1(F)F | 18 nM | 13 nM | 0.72 | –
Cc1ccn(-c2ccc(C(=O)N3CCC(F)(F)/C(=C\C(=O)NCc4ccccc4)c4ccccc43)c(Cl)c2)n1 | 19 nM | 43 nM | 2.3 | –
Cc1ccn(-c2ccc(C(=O)N3CCC(F)(F)/C(=C\C(=O)NCc4cccc(N(C)C)n4)c4ccccc43)c(Cl)c2)n1 | 11 nM | 48 nM | 4.4 | –
COc1cccc(CNC(=O)/C=C2/c3ccccc3N(C(=O)c3ccc(-n4ccc(C)n4)cc3Cl)CCC2(F)F)n1 | 16 nM | 47 nM | 2.9 | –
Cc1ccn(-c2ccc(C(=O)N3CCC(F)(F)/C(=C\C(=O)O)c4ccccc43)c(Cl)c2)n1 | 25 nM | 6300 nM | 252 | IC50 (Cytochrome P450 2C9): > 20000 nM; Activity (Rattus norvegicus): inactive; EC50 (Vasopressin V2 receptor [2]): 4.2 nM; IC50 (Cytochrome P450 3A4): > 20000 nM; IC50 (Cytochrome P450 2C19): > 20000 nM; Emax (Vasopressin V2 receptor [3]): 92.4%; IC50 (Cytochrome P450 2D6): 11000 nM
Cc1ccn(-c2ccc(C(=O)N3CCC(F)(F)/C(=C\C(=O)NCCN(C)C)c4ccccc43)c(Cl)c2)n1 | 53 nM | 59 nM | 1.1 | –
Cc1ccn(-c2ccc(C(=O)N3CCC(F)(F)/C(=C\C(=O)NCCO)c4ccccc43)c(Cl)c2)n1 | 9.7 nM | 28 nM | – | Activity (Rattus norvegicus): Active; EC50 (Vasopressin V2 receptor [2]): 6.3 nM; Emax (Vasopressin V2 receptor [3]): 93.9%
Cc1ccn(-c2ccc(C(=O)N3CCC(F)(F)/C(=C\C(=O)NCc4nc5ccccc5s4)c4ccccc43)c(Cl)c2)n1 | 11 nM | 55 nM | 5 | –
Cc1ccn(-c2ccc(C(=O)N3CCC(F)(F)/C(=C\C(=O)NCC(=O)O)c4ccccc43)c(Cl)c2)n1 | 22 nM | 230 nM | 10 | –
Cc1ccn(-c2ccc(C(=O)N3CCC(F)(F)/C(=C\C(=O)NCC(N)=O)c4ccccc43)c(Cl)c2)n1 | 11 nM | 40 nM | 3.6 | –
Cc1ccn(-c2ccc(C(=O)N3CCC(F)(F)/C(=C\C(=O)NCc4nc5ccccc5[nH]4)c4ccccc43)c(Cl)c2)n1 | 12 nM | 72 nM | 6 | –

Now from value to compound, other results behind:

Ki (Vasopressin V2 receptor [1]) | Ki (Vasopressin V1a receptor) | Ratio Ki (Homo sapiens) | SMILES | also measured
3.4 nM | 43 nM | – | Cc1ccn(-c2ccc(C(=O)N3CCC(F)(F)/C(=C\C(=O)NCc4cccnn4)c4ccccc43)c(Cl)c2)n1 | Activity (Rattus norvegicus): Active; EC50 (Vasopressin V2 receptor [2]): 16 nM; Emax (Vasopressin V2 receptor [3]): 86.4%
21 nM | 40 nM | 1.9 | Cc1ccn(-c2ccc(C(=O)N3CCC(F)(F)/C(=C\C(=O)NCc4cccnc4)c4ccccc43)c(Cl)c2)n1 | –
14 nM | 57 nM | 4.1 | Cc1ccn(-c2ccc(C(=O)N3CCC(F)(F)/C(=C\C(=O)NCc4cnccn4)c4ccccc43)c(Cl)c2)n1 | –
11 nM | 44 nM | 4 | Cc1ccn(-c2ccc(C(=O)N3CCC(F)(F)/C(=C\C(=O)NCc4ccncn4)c4ccccc43)c(Cl)c2)n1 | –
11 nM | 43 nM | 3.9 | Cc1ccn(-c2ccc(C(=O)N3CCC(F)(F)/C(=C\C(=O)NCc4nccs4)c4ccccc43)c(Cl)c2)n1 | –
– | 26 nM | – | Cc1ccn(-c2ccc(C(=O)N3CCC(F)(F)/C(=C\C(=O)NCc4ccccn4)c4ccccc43)c(Cl)c2)n1 | –
20 nM | 15 nM | 0.75 | Cc1ccn(-c2ccc(C(=O)N3CCC(F)(F)/C(=C\C(=O)NCc4ccncc4)c4ccccc43)c(Cl)c2)n1 | –
27 nM | 72 nM | 2.7 | Cc1ccn(-c2ccc(C(=O)N3CCC(F)(F)/C(=C\C(=O)NCc4ccco4)c4ccccc43)c(Cl)c2)n1 | –
10 nM | 38 nM | 3.8 | Cc1ccn(-c2ccc(C(=O)N3CCC(F)(F)/C(=C\C(=O)NCc4cccc(N)n4)c4ccccc43)c(Cl)c2)n1 | –

— ChEMBL document CHEMBL1153428, “Synthesis and structure-activity relationships of amide derivatives of (4,4-difluoro-1,2,3,4-tetrahydro-5H-1-benzazepin-5-ylidene)acetic acid as selective arginine vasopressin V2 receptor agonists” (Bioorg Med Chem, 2009)
